# From ChEMBL document CHEMBL3286116, “Synthesis, biological evaluation and structure-activity correlation study of a series of imidazol-based compounds as Candida albicans inhibitors” (Eur J Med Chem, 2014)
# Experiments:
# Type in all cases: functional
# Candida albicans [1] = assay: Antifungal activity against Candida albicans ATCC 90028 after 48 hrs by CLSI broth microdilution method; details: ATCC 90028, 48 h
# How it was run: (§1)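 Yeast CLSI broth microdilution (M27-A3). Compounds dissolved in DMSO at 100× the top test concentration, then diluted as serial two-fold dilutions in RPMI 1640 to final 0.125–64. Inoculum was 1.0–1.5 × 10^3 cells mL−1, incubated at 35 °C and read for growth at 48 h. MIC is the lowest concentration giving ≥50% growth inhibition versus growth control. Reported as the median of five replicates and as the geometric mean.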
# Candida albicans [2] = assay: Antifungal activity against Candida albicans ATCC 20891 after 48 hrs by CLSI broth microdilution method; details: ATCC 20891, 48 h; how it was run: as §1
# Candida albicans [3] = assay: Antifungal activity against Candida albicans PMC 1011 after 48 hrs by CLSI broth microdilution method; details: PMC 1011, 48 h; how it was run: as §1
# Pichia kudriavzevii [4] = assay: Antifungal activity against Candida krusei DSM 6128 after 48 hrs by CLSI broth microdilution method; details: DSM 6128, 48 h; how it was run: as §1
# Pichia kudriavzevii [5] = assay: Antifungal activity against Candida krusei PMC 0613 after 48 hrs by CLSI broth microdilution method; details: PMC 0613, 48 h; how it was run: as §1
# Candida tropicalis [6] = assay: Antifungal activity against Candida tropicalis PMC 0910 after 48 hrs by CLSI broth microdilution method; details: PMC 0910, 48 h; how it was run: as §1
# Candida tropicalis [7] = assay: Antifungal activity against Candida tropicalis DSM 11953 after 48 hrs by CLSI broth microdilution method; details: DSM 11953, 48 h; how it was run: as §1
# Candida parapsilosis [8] = assay: Antifungal activity against Candida parapsilosis DSM 11224 after 48 hrs by CLSI broth microdilution method; details: Lodderomyces parapsilosis, DSM 11224, 48 h; how it was run: as §1
# Candida parapsilosis [9] = assay: Antifungal activity against Candida parapsilosis ATCC 22019 after 48 hrs by CLSI broth microdilution method; details: Lodderomyces parapsilosis, ATCC 22019, 48 h; how it was run: as §1
# Nakaseomyces glabratus [10] = assay: Antifungal activity against Candida glabrata PMC 0805 after 48 hrs by CLSI broth microdilution method; details: PMC 0805, 48 h; how it was run: as §1
# Nakaseomyces glabratus [11] = assay: Antifungal activity against Candida glabrata PMC 0807 after 48 hrs by CLSI broth microdilution method; details: PMC 0807, 48 h; how it was run: as §1
# Cryptococcus neoformans [12] = assay: Antifungal activity against Cryptococcus neoformans PMC 2123 after 72 hrs by CLSI broth microdilution method; details: PMC 2123, 72 h
# How it was run: (§2)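 Cryptococcus neoformans tested by CLSI broth microdilution in RPMI 1640, with serial two-fold dilutions from DMSO stocks at 100× the top concentration, final 0.125–64. Inoculum was 1.0–1.5 × 10^3 cells mL−1 at 35 °C, with growth read at 72 h. MIC is the lowest concentration with ≥50% growth inhibition versus control. Median of five replicates, plus geometric mean.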
# Cryptococcus neoformans [13] = assay: Antifungal activity against Cryptococcus neoformans PMC 2136 after 72 hrs by CLSI broth microdilution method; details: PMC 2136, 72 h; how it was run: as §2
# Cryptococcus neoformans [14] = assay: Antifungal activity against Cryptococcus neoformans PMC 2115 after 72 hrs by CLSI broth microdilution method; details: PMC 2115, 72 h; how it was run: as §2
# Cryptococcus neoformans [15] = assay: Antifungal activity against Cryptococcus neoformans PMC 2103 after 72 hrs by CLSI broth microdilution method; details: PMC 2103, 72 h; how it was run: as §2
# Cryptococcus neoformans [16] = assay: Antifungal activity against Cryptococcus neoformans PMC 2107 after 72 hrs by CLSI broth microdilution method; details: PMC 2107, 72 h; how it was run: as §2
# Cryptococcus neoformans [17] = assay: Antifungal activity against Cryptococcus neoformans PMC 2102 after 72 hrs by CLSI broth microdilution method; details: PMC 2102, 72 h; how it was run: as §2
# Cryptococcus neoformans [18] = assay: Antifungal activity against Cryptococcus neoformans DSM 11959 after 72 hrs by CLSI broth microdilution method; details: DSM 11959, 72 h; how it was run: as §2
# Cryptococcus neoformans [19] = assay: Antifungal activity against Cryptococcus neoformans PMC 2111 after 72 hrs by CLSI broth microdilution method; details: PMC 2111, 72 h; how it was run: as §2
# [20] = tested on: Trichophyton mentagrophytes; assay: Antifungal activity against Trichophyton mentagrophytes DSM 4870 after 72 hrs by CLSI broth microdilution method; details: DSM 4870, 72 h
# How it was run: (§3)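 Dermatophytes tested by CLSI broth microdilution for filamentous fungi (M38-A2). Serial two-fold dilutions of DMSO-dissolved compound in RPMI 1640, final 0.125–64. Inoculum was 0.4–5 × 10^4 CFU mL−1, incubated at 35 °C and read at 72 h. MIC80 is the lowest concentration giving ≥80% growth inhibition versus growth control. Median of five replicates, plus geometric mean.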
# [21] = tested on: Trichophyton mentagrophytes; assay: Antifungal activity against Trichophyton mentagrophytes PMC 6515 after 72 hrs by CLSI broth microdilution method; details: PMC 6515, 72 h; how it was run: as §3
# [22] = tested on: Trichophyton mentagrophytes; assay: Antifungal activity against Trichophyton mentagrophytes PMC 6531 after 72 hrs by CLSI broth microdilution method; details: PMC 6531, 72 h; how it was run: as §3
# [23] = tested on: Trichophyton mentagrophytes; assay: Antifungal activity against Trichophyton mentagrophytes PMC 6509 after 72 hrs by CLSI broth microdilution method; details: PMC 6509, 72 h; how it was run: as §3
# [24] = tested on: Trichophyton mentagrophytes; assay: Antifungal activity against Trichophyton mentagrophytes PMC 6503 after 72 hrs by CLSI broth microdilution method; details: PMC 6503, 72 h; how it was run: as §3
# [25] = tested on: Trichophyton mentagrophytes; assay: Antifungal activity against Trichophyton mentagrophytes PMC 6552 after 72 hrs by CLSI broth microdilution method; details: PMC 6552, 72 h; how it was run: as §3
# Nannizzia gypsea [26] = assay: Antifungal activity against Microsporum gypseum PMC 7303 after 72 hrs by CLSI broth microdilution method; details: PMC 7303, 72 h; how it was run: as §3
# Nannizzia gypsea [27] = assay: Antifungal activity against Microsporum gypseum PMC 7331 after 72 hrs by CLSI broth microdilution method; details: PMC 7331, 72 h; how it was run: as §3
# Nannizzia gypsea [28] = assay: Antifungal activity against Microsporum gypseum DSM 3824 after 72 hrs by CLSI broth microdilution method; details: DSM 3824, 72 h; how it was run: as §3
# Candida albicans [29] = assay: Antifungal activity against Candida albicans ATCC 24433 after 48 hrs by CLSI broth microdilution method; details: ATCC 24433, 48 h; how it was run: as §1
# Candida albicans [30] = assay: Antifungal activity against Candida albicans ATCC 3153 after 48 hrs by CLSI broth microdilution method; details: ATCC 3153, 48 h; how it was run: as §1
# Candida albicans [31] = assay: Antifungal activity against Candida albicans ATCC 10231 after 48 hrs by CLSI broth microdilution method; details: ATCC 10231, 48 h; how it was run: as §1
# Candida albicans [32] = assay: Antifungal activity against Candida albicans ATCC 76615 after 48 hrs by CLSI broth microdilution method; details: ATCC 76615, 48 h; how it was run: as §1
# Candida albicans [33] = assay: Antifungal activity against Candida albicans ATCC 10261 after 48 hrs by CLSI broth microdilution method; details: ATCC 10261, 48 h; how it was run: as §1
structure (smiles),measurement,setting,value
O=C(OC(Cn1ccnc1)c1ccc(F)cc1)N1CCN(C(=O)c2ccco2)CC1 (centres undefined),MIC50,Candida albicans [1],32 mg/L
same,MIC50,Candida albicans [2],128 mg/L
same,MIC50,Candida albicans [3],32 mg/L
same,MIC50,Pichia kudriavzevii [4],128 mg/L
same,MIC50,Pichia kudriavzevii [5],32 mg/L
same,MIC50,Candida tropicalis [6],128 mg/L
same,MIC50,Candida tropicalis [7],64 mg/L
same,MIC50,Candida parapsilosis [8],32 mg/L
same,MIC50,Candida parapsilosis [9],16 mg/L
same,MIC50,Nakaseomyces glabratus [10],32 mg/L
same,MIC50,Nakaseomyces glabratus [11],128 mg/L
same,MIC50,Cryptococcus neoformans [12],128 mg/L
same,MIC50,Cryptococcus neoformans [13],64 mg/L
same,MIC50,Cryptococcus neoformans [14],128 mg/L
same,MIC50,Cryptococcus neoformans [15],64 mg/L
same,MIC50,Cryptococcus neoformans [16],128 mg/L
same,MIC50,Cryptococcus neoformans [17],128 mg/L
same,MIC50,Cryptococcus neoformans [18],64 mg/L
same,MIC50,Cryptococcus neoformans [19],128 mg/L
same,MIC80,[20],128 mg/L
same,MIC80,[21],128 mg/L
same,MIC80,[22],64 mg/L
same,MIC80,[23],64 mg/L
same,MIC80,[24],128 mg/L
same,MIC80,[25],128 mg/L
same,MIC80,Nannizzia gypsea [26],128 mg/L
same,MIC80,Nannizzia gypsea [27],128 mg/L
same,MIC80,Nannizzia gypsea [28],128 mg/L
same,MIC50,Candida albicans [29],128 mg/L
same,MIC50,Candida albicans [30],128 mg/L
same,MIC50,Candida albicans [31],64 mg/L
same,MIC50,Candida albicans [32],128 mg/L
same,MIC50,Candida albicans [33],128 mg/L
O=C(Nc1ccc(N2CCN(C(=O)c3ccco3)CC2)cc1)OC(Cn1ccnc1)c1ccc(F)cc1 (centres undefined),MIC50,Candida albicans [1],128 mg/L
same,MIC50,Candida albicans [2],128 mg/L
same,MIC50,Candida albicans [3],128 mg/L
same,MIC50,Pichia kudriavzevii [4],128 mg/L
same,MIC50,Pichia kudriavzevii [5],128 mg/L
same,MIC50,Candida tropicalis [6],128 mg/L
same,MIC50,Candida tropicalis [7],128 mg/L
same,MIC50,Candida parapsilosis [8],128 mg/L
same,MIC50,Candida parapsilosis [9],128 mg/L
same,MIC50,Nakaseomyces glabratus [10],128 mg/L
same,MIC50,Nakaseomyces glabratus [11],128 mg/L
same,MIC50,Cryptococcus neoformans [12],64 mg/L
same,MIC50,Cryptococcus neoformans [13],16 mg/L
same,MIC50,Cryptococcus neoformans [14],64 mg/L
same,MIC50,Cryptococcus neoformans [15],1 mg/L
same,MIC50,Cryptococcus neoformans [16],16 mg/L
same,MIC50,Cryptococcus neoformans [17],32 mg/L
same,MIC50,Cryptococcus neoformans [18],16 mg/L
same,MIC50,Cryptococcus neoformans [19],16 mg/L
same,MIC80,[20],128 mg/L
same,MIC80,[21],128 mg/L
same,MIC80,[22],128 mg/L
same,MIC80,[23],128 mg/L
same,MIC80,[24],128 mg/L
same,MIC80,[25],128 mg/L
same,MIC80,Nannizzia gypsea [26],64 mg/L
same,MIC80,Nannizzia gypsea [27],128 mg/L
same,MIC80,Nannizzia gypsea [28],128 mg/L
same,MIC50,Candida albicans [29],128 mg/L
same,MIC50,Candida albicans [30],128 mg/L
same,MIC50,Candida albicans [31],128 mg/L
same,MIC50,Candida albicans [32],128 mg/L
same,MIC50,Candida albicans [33],32 mg/L
O=C(O[C@@H](Cn1ccnc1)c1ccc(Cl)cc1)N1CCN(c2ccc(Cl)cc2)CC1,MIC50,Candida albicans [1],4 mg/L
same,MIC50,Candida albicans [2],8 mg/L
same,MIC50,Candida albicans [3],4 mg/L
same,MIC50,Pichia kudriavzevii [4],128 mg/L
same,MIC50,Pichia kudriavzevii [5],8 mg/L
same,MIC50,Candida tropicalis [6],16 mg/L
same,MIC50,Candida tropicalis [7],64 mg/L
same,MIC50,Candida parapsilosis [8],8 mg/L
same,MIC50,Candida parapsilosis [9],1 mg/L
same,MIC50,Nakaseomyces glabratus [10],8 mg/L
same,MIC50,Nakaseomyces glabratus [11],32 mg/L
same,MIC50,Cryptococcus neoformans [12],2 mg/L
same,MIC50,Cryptococcus neoformans [13],2 mg/L
same,MIC50,Cryptococcus neoformans [14],4 mg/L
same,MIC50,Cryptococcus neoformans [15],2 mg/L
same,MIC50,Cryptococcus neoformans [16],2 mg/L
same,MIC50,Cryptococcus neoformans [17],4 mg/L
same,MIC50,Cryptococcus neoformans [18],2 mg/L
same,MIC50,Cryptococcus neoformans [19],2 mg/L
same,MIC80,[20],8 mg/L
same,MIC80,[21],4 mg/L
same,MIC80,[22],8 mg/L
same,MIC80,[23],8 mg/L
same,MIC80,[24],4 mg/L
same,MIC80,[25],8 mg/L
same,MIC80,Nannizzia gypsea [26],8 mg/L
same,MIC80,Nannizzia gypsea [27],16 mg/L
same,MIC80,Nannizzia gypsea [28],8 mg/L
same,MIC50,Candida albicans [29],8 mg/L
same,MIC50,Candida albicans [30],4 mg/L
same,MIC50,Candida albicans [31],8 mg/L
same,MIC50,Candida albicans [32],8 mg/L
same,MIC50,Candida albicans [33],4 mg/L
